Molecules are shown by their SMILES. Some results are limits rather than exact numbers.

The text below walks through data of ChEMBL document CHEMBL4014346, “Lead Optimization Generates CYP11B1 Inhibitors of Pyridylmethyl Isoxazole Type with Improved Pharmacological Profile for the Treatment of Cushing's Disease” (J Med Chem, 2017).

One data set addresses CYP2C9 (Homo sapiens, UniProt P11712). The data set is described as follows: Inhibition of recombinant human CYP2C9 expressed in baculovirus infected insect cell microsomes at 1 uM relative to control. It is filed as ADME. In outline: (§1)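 Recombinant human CYP1A2, 2B6, 2C9, 2C19, 2D6 and 3A4 in baculovirus-infected insect-cell microsomes, assayed per kit instructions; test compound at 1 µM, percent inhibition.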

Data set [1] can be described thus: Half life in human liver S9 fractions at 1 uM in presence of NADPH/UDPGA by LC-MS/MS analysis. In kind it is ADME. An outline of the steps:
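Samples taken at 0, 5, 15 and 60 min, stopped with cold acetonitrile containing internal standard. Remaining parent measured by LC-MS/MS.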

For data set [2], the system named is Salmonella typhimurium. In words: Mutagenicity in Salmonella typhimurium TA7001/7002/7003/7004/7005/7006 up to 100 uM in presence of rat liver S9 fraction by Ames 2 assay. In kind it is toxicity. The following applies: salmonella enterica subsp. enterica serovar typhimurium. In outline: (§2)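 AMES II kit with Salmonella typhimurium TA98 and TA7001–TA7006, run with or without rat liver S9 fraction according to the kit instructions.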

Data set [3] in a line: Plasma concentration in Sprague-Dawley rat at 100 mg/kg, po administered as single dose after 1 hr by HPLC-MS/MS analysis. It is filed as ADME, organism-based. An outline of the steps: (§3)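 One female Sprague-Dawley rat dosed orally with a suspension in 0.5% porcine gelatin/5% mannitol in water, under 2% isoflurane. Tail-vein blood in citrate; plasma precipitated with acetonitrile containing diphenhydramine internal standard and quantified by HPLC-MS/MS.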

Data set [4] is described as follows: Plasma concentration in Sprague-Dawley rat at 100 mg/kg, po administered as single dose after 4 hrs by HPLC-MS/MS analysis. It is filed as ADME, organism-based. An outline of the steps: as §3
The subject of data set [5] is Salmonella typhimurium. The data set is described as follows: Mutagenicity in Salmonella typhimurium TA98 up to 100 uM in presence of rat liver S9 fraction by Ames 2 assay. It is filed as toxicity. The settings on record: salmonella enterica subsp. enterica serovar typhimurium. An outline of the steps: as §2
Data set [6] in a line: Aqueous solubility of the compound in 2% DMSO up to 24 hrs. It is filed as physicochemical.
The nature of data set [7]: Cytotoxicity against HEK293 cells assessed as reduction in cell viability after 66 hrs by MTT assay. It is filed as cell-based. The following applies: human. In outline:
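HEK293 cells seeded at 2x10⁵ per well; 4 h later, compound added at 100–6.25 µM in quadruplicate in 1% DMSO. MTT read-out at 570 nm after 66 h against vehicle control; IC20 derived by curve fitting.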

In another data set the target is T1, CYP19A1 (Homo sapiens, UniProt P11511).
T1 sequence (P11511 whole entry): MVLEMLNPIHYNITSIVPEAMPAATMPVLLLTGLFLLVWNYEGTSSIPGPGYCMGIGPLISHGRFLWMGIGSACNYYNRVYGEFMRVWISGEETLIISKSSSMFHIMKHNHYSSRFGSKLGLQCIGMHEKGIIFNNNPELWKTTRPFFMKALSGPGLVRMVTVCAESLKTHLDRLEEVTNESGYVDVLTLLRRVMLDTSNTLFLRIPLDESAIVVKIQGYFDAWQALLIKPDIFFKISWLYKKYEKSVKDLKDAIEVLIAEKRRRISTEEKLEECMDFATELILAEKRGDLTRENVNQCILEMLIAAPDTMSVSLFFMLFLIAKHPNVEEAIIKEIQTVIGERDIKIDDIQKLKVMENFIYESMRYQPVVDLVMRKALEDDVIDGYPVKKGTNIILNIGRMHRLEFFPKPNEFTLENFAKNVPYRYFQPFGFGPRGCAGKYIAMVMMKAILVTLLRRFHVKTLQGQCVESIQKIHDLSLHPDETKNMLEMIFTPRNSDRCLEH
In words: Inhibition of human placental microsomal CYP19A1 at 2 uM using [1beta-3H]-androstenedione as substrate after 20 mins in presence of NADPH by scintillation spectrometric method relative to control. The following applies: placental microsomes, probe [1beta-3H]-androstenedione. It is filed as ADME. An outline of the steps: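 Human placental microsomal CYP19A1; [1β-³H]androstenedione (500 nM) as substrate; test compounds at 2 µM; fadrozole and aminoglutethimide as references.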

For data set [8], the target named is T2, Cytochrome P450 11B2, mitochondrial (Homo sapiens, UniProt P19099).
T2 sequence (P19099 whole entry): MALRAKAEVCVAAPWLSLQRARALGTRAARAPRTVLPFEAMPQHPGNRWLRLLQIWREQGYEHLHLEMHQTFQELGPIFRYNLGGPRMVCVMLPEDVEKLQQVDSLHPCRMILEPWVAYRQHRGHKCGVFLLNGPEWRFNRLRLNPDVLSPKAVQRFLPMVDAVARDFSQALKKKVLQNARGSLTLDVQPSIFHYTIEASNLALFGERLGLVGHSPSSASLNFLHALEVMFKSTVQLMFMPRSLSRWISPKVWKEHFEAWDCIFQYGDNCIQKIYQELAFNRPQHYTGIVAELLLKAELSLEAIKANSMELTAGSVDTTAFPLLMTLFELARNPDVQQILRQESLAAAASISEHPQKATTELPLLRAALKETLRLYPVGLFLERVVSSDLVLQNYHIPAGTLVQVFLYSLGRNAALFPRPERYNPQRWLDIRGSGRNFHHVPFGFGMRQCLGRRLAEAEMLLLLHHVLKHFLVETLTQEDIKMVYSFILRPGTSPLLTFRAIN
In words: Inhibition of human CYP11B2 expressed in hamster V79MZ cells using [1,2-3H]-11-deoxycorticosterone as substrate after 6 hrs by HPLC analysis. In kind it is ADME, cell-based. An outline of the steps: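 V79MZ cells expressing recombinant human CYP11B1 or CYP11B2, or rat CYP11B1, incubated with [1,2-³H]-11-deoxycorticosterone (100 nM) and inhibitor over a range of concentrations; ketoconazole as reference.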

For a further data set, the target named is CYP2C19 (Homo sapiens, UniProt P33261). The data set is described as follows: Inhibition of recombinant human CYP2C19 expressed in baculovirus infected insect cell microsomes at 1 uM relative to control. It is filed as ADME. In outline:
as §1

The next data set has as its target T3, CYP17A1 (Homo sapiens, UniProt P05093).
T3 sequence (P05093 whole entry): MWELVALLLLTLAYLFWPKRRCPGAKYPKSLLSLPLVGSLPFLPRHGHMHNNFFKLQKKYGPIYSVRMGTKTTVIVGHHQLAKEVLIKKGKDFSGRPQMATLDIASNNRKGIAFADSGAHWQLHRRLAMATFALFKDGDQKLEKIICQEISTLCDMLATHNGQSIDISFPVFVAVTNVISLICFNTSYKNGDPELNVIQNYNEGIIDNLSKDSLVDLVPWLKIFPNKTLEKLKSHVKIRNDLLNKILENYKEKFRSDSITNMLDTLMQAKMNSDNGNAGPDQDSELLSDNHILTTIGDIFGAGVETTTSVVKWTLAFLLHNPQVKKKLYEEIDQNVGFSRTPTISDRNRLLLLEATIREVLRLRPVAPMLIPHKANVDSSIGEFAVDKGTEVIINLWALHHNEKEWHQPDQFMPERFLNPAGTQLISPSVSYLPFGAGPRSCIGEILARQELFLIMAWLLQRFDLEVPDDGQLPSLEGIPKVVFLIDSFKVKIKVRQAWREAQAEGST
The data set is described as follows: Inhibition of human CYP17A1 expressed in Escherichia coli membranes at 2 uM using [3H]-progesterone as substrate after 30 mins in presence of NADPH by HPLC analysis relative to control. In kind it is ADME, cell membranes. The following applies: Escherichia coli membranes expressing human CYP17A1, probe [3H]-progesterone. In outline: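 Human CYP17A1 expressed in E. coli; [³H]-progesterone (25 µM) as substrate with NADPH cofactor; test compounds at 2 µM; abiraterone and ketoconazole as references.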

CYP2C9, sequence (P11712 whole entry): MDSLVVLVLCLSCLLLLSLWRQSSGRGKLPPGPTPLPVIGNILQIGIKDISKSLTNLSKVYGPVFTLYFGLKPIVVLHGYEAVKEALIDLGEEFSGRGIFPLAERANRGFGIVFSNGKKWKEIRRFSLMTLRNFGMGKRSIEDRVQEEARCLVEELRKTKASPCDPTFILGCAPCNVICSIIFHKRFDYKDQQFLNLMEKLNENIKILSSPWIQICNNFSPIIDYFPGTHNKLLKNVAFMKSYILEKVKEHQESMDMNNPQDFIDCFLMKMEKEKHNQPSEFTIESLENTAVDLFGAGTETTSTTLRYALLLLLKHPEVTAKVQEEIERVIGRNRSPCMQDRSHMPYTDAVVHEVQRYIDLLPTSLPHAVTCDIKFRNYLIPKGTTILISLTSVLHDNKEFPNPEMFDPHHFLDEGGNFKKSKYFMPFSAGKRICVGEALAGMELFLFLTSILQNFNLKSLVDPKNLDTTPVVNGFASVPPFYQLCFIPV
CYP2C19, sequence (P33261 whole entry): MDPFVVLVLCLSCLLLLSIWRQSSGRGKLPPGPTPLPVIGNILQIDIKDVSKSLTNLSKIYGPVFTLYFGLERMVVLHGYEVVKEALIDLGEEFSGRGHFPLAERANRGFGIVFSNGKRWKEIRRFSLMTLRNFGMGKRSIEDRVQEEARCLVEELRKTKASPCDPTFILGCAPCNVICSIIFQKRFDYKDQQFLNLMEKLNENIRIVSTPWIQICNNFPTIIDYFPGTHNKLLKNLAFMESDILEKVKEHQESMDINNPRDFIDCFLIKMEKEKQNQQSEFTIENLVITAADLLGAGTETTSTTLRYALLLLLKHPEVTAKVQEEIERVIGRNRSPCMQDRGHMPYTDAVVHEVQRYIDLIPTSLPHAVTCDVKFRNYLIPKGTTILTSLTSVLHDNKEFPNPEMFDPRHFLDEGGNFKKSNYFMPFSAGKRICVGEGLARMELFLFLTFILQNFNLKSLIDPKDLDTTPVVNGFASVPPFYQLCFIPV

With `Cc1cncc(Cc2cc(-c3ccccc3)no2)c1`, the inhibition at 1 µM on CYP2C9 stood at 28%; on CYP2C19, 8%. The half-life at 1 µM in data set [1] was 2.42 h. For the same compound, the Activity entry with Salmonella typhimurium [2] and in the data set on Salmonella typhimurium [5] was “Non-Toxic” in each case. For the same compound, the concentration at 1 h in data set [3] came to 2.5 µM. The compound further had a concentration at 4 h in data set [4] of 0.3 µM. This compound also yielded a solubility at 24 h in data set [6] of more than 200 µM. The IC20 at 66 h in data set [7] is 28 µM. For the same compound, at CYP19A1, the inhibition at 20 min, 2 µM was not above 9%. The IC50 in [8] worked out at 0.082 µM. At CYP17A1, the inhibition at 0.5 h, 2 µM was not above 9%.

With `COc1cncc(Cc2cc(-c3ccccc3)no2)c1`, the inhibition at 1 µM on CYP2C9 and at CYP2C19 was 17% each time. In data set [1], the half-life at 1 µM was 2.08 h. The Activity entry in the data set on Salmonella typhimurium [2] and with Salmonella typhimurium [5] was “Non-Toxic” each time. The compound further came in with a concentration at 1 h in data set [3] of 19.7 µM. In data set [4], this compound gave a concentration at 4 h of 106 µM. The same compound showed a solubility at 24 h in [6] of more than 200 µM. The concentration for an effect of 20% (IC20) at 66 h in data set [7] came to 42 µM. Further, the inhibition at 20 min, 2 µM at CYP19A1 was not above 9%. In data set [8], this compound gave an IC50 of 0.027 µM. Moreover, the inhibition at 0.5 h, 2 µM at CYP17A1 was not above 9%.
